For 15 compounds, Ki and GTP shift results are on record in ChEMBL document CHEMBL1144990, “Alpha1-adrenoceptor antagonists. 6. Structural optimization of pyridazinone-arylpiperazines. Study of the influence on affinity and selectivity of cyclic substituents at the pyridazinone ring and alkoxy groups at the arylpiperazine moiety” (J Med Chem, 2003).

For assay [1], the target named is T1, 5-hydroxytryptamine receptor 1A (Rattus norvegicus, UniProt P19327).
T1 sequence (P19327 whole entry): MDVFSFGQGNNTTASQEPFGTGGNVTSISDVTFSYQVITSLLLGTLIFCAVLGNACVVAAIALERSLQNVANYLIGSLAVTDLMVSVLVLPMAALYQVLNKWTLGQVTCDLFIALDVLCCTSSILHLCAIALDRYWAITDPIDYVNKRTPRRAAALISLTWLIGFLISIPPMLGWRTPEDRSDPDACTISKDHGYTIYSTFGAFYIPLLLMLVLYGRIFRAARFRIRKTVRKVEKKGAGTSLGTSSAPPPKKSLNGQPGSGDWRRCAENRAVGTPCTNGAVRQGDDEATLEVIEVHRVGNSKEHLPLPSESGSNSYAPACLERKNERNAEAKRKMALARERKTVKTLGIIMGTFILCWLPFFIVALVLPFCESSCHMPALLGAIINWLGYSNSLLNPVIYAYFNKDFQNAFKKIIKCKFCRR
Put plainly: Displacement of [3H]8-OH-DPAT from 5-hydroxytryptamine 1A receptor of rat cortex membranes. The format is cell membranes, Membrane. In a few lines:
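Competition binding with seven drug concentrations, each in triplicate, across three separate experiments. IC50 values were converted to Ki by the Cheng–Prusoff equation, Ki = IC50/(1 + [L]/Kd), where [L] is the radioligand concentration and Kd its dissociation constant. Ki is reported as mean ± SD.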
On the technique in general: Loss of bound radioactivity is the signal in a displacement assay; it reports binding, not function.

For assay [2], the target named is T2, Adrenergic receptor alpha-1 (Rattus norvegicus, UniProt P15823+P23944+P43140).
T2 sequence (P15823 whole entry): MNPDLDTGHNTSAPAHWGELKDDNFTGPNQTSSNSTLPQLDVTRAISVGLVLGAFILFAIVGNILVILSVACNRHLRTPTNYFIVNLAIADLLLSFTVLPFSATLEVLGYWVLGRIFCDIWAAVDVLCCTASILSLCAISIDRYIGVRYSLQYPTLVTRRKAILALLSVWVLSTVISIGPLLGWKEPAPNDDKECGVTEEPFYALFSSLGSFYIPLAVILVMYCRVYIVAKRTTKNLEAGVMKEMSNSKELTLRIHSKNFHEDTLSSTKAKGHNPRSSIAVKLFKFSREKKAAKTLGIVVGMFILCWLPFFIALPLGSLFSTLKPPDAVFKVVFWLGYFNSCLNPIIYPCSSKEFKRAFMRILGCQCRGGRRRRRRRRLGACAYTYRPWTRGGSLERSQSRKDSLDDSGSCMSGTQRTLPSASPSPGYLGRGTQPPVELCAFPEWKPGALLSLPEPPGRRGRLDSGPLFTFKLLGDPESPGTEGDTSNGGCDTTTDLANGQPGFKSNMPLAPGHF
T2 sequence (P23944 whole entry): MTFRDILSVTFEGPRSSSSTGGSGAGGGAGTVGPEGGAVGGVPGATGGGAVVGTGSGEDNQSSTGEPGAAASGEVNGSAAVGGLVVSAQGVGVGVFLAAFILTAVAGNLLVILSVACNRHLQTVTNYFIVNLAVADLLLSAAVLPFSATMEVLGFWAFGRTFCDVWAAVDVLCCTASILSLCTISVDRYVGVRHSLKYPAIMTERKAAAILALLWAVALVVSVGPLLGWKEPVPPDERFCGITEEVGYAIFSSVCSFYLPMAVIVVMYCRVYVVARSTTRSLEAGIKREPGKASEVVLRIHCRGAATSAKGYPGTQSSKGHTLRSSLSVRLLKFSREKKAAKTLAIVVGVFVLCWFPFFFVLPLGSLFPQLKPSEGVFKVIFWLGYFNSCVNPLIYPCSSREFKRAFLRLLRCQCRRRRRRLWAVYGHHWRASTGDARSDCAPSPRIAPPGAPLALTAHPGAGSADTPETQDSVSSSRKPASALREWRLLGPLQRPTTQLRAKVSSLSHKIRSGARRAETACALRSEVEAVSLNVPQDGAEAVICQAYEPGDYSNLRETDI
T2 sequence (P43140 whole entry): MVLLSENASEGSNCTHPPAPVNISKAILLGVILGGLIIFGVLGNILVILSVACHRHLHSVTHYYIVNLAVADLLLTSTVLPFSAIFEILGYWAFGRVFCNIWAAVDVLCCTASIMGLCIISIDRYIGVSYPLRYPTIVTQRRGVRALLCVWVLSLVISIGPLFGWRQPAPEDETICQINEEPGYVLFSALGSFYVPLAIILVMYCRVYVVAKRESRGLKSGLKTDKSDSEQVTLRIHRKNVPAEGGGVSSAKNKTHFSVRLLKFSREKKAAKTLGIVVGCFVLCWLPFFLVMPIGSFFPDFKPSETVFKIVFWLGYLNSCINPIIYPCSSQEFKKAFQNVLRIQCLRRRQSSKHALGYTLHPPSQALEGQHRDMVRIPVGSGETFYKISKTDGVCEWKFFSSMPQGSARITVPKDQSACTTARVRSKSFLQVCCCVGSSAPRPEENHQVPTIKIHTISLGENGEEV
Put plainly: Intrinsic activity towards Alpha-1 adrenergic receptor by the displacement of [3H]prazosin from rat cerebral cortex membrane in presence of 1 nM GTP. The format is tissue-based.

The target in assay [3] is T2, Adrenergic receptor alpha-1. Put plainly: Intrinsic activity towards Alpha-1 adrenergic receptor by the displacement of [3H]prazosin from rat cerebral cortex membrane in absence of 1 nM GTP. The format is tissue-based.
Assay [4] deals with Adrenergic receptor alpha-1 (Rattus norvegicus) (UniProt P15823+P23944+P43140).
In assay [5] the target is T2, Adrenergic receptor alpha-1. Put plainly: Binding affinity for Alpha-1 adrenergic receptor in rat cortex membranes using [3H]-prazosin as radioligand. In kind it is cell membranes.
The target of assay [6] is T3, Adrenergic receptor alpha-2 (Rattus norvegicus, UniProt P22086+P19328+P22909).
T3 sequence (P22086 whole entry): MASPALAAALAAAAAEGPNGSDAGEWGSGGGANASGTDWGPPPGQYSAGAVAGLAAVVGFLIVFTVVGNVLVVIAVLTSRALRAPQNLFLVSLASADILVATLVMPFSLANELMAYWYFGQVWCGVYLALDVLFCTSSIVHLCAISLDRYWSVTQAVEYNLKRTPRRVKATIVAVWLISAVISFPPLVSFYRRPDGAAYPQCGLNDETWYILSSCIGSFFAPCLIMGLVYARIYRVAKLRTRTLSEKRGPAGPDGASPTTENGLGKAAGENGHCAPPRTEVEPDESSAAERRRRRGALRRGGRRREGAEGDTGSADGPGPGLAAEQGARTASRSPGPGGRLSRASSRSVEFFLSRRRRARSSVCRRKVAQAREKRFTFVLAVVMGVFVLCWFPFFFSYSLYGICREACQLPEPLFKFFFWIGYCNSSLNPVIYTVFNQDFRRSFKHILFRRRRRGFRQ
T3 sequence (P19328 whole entry): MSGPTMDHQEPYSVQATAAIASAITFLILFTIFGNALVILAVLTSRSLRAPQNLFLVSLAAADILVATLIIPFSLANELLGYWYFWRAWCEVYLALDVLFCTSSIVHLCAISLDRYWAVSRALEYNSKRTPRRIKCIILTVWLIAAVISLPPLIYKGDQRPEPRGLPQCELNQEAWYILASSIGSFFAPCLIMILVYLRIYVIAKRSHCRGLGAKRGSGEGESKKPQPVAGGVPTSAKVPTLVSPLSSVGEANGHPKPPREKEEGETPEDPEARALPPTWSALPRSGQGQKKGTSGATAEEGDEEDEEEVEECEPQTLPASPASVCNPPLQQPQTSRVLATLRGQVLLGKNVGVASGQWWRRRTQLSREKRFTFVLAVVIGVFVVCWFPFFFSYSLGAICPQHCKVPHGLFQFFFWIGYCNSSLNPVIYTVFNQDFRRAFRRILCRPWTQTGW
T3 sequence (P22909 whole entry): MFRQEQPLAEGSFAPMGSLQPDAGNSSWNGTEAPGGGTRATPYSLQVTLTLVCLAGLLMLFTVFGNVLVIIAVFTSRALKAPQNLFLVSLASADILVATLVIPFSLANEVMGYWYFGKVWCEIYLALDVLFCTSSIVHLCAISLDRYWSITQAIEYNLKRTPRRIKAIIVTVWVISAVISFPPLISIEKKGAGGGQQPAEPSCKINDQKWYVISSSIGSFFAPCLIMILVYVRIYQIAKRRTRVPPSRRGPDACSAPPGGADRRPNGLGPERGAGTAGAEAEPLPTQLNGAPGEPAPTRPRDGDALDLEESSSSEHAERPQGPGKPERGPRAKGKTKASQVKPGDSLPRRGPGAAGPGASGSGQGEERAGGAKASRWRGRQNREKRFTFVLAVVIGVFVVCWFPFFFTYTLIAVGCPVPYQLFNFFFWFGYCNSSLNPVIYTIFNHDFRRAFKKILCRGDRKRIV
Put plainly: Binding affinity for Alpha-2 adrenergic receptor in rat cortex membranes using [3H]rauwolscine as radioligand. In kind it is cell membranes.

As for `CCOc1ccccc1OCCN1CCN(c2cnn(CCCCCCCN3CCN(c4ccccc4OC(C)C)CC3)c(=O)c2Cl)CC1`, the Ki was 2.54 nM in assay [1], 0.22 nM in assay [2] and 0.28 nM in assay [3]. The GTP shift in assay [4] came out at 0.8.

As to `CC(C)Oc1ccccc1N1CCN(CCCCCCCn2ncc(Cl)c(N3CCN(CC4COc5ccccc5O4)CC3)c2=O)CC1` (configuration not stated), the results for the inhibitory constant (Ki) in assay [1], in assay [5] and in assay [6] were 1.52 nM, 0.32 nM and 13.4 nM, respectively.

Regarding `COc1ccccc1N1CCN(CCCCCCCn2ncc(N3CCN(CC4COc5ccccc5O4)CC3)c(Cl)c2=O)CC1` (configuration not stated), the Ki came to 11.1 nM in assay [1], 1.68 nM in assay [5] and 0.85 nM in assay [6].

`COc1ccccc1OCCN1CCN(c2cnn(CCCCCCCN3CCN(c4ccccc4OC)CC3)c(=O)c2Cl)CC1` had an inhibition constant Ki in assay [5] of 1.45 nM.

As for `CCOc1ccccc1OCCN1CCN(c2cnn(CCCCCCCN3CCN(c4ccccc4OC)CC3)c(=O)c2Cl)CC1`, the Ki in assay [1] was found to be 0.82 nM.

Take `CCOc1ccccc1N1CCN(CCCCCCCn2ncc(N3CCN(CC4COc5ccccc5O4)CC3)c(Cl)c2=O)CC1` (configuration not stated): the results for the inhibition constant Ki in assay [1], in assay [5] and in assay [6] were 49.8 nM, 0.42 nM and 2.16 nM, respectively.

For `COc1cc2nc(N3CCN(C(=O)c4ccco4)CC3)nc(N)c2cc1OC`, in assay [4], the GTP shift came to 1.2.

On to `CC(C)Oc1ccccc1N1CCN(CCCCCCCn2ncc(N3CCN(CC4COc5ccccc5O4)CC3)c(Cl)c2=O)CC1` (configuration not stated), for which the inhibition constant Ki in assay [1] amounted to 2.47 nM; in assay [2] it was 0.33 nM; in assay [3], 0.23 nM; in assay [5] it was 0.31 nM; in assay [6], 3.34 nM. Further, in assay [4], the GTP shift was 1.4.

Consider `CCOc1ccccc1N1CCN(CCCCCCCn2ncc(Cl)c(N3CCN(C(=O)c4ccco4)CC3)c2=O)CC1`, for which the Ki in assay [1] was 0.35 nM; in assay [5], 0.23 nM; in assay [6], 0.8 nM.

Compound `CCOc1ccccc1OCCN1CCN(c2cnn(CCCCCCCN3CCN(c4ccccc4OCC)CC3)c(=O)c2Cl)CC1` had an inhibition constant Ki in assay [1] of 1.32 nM.

Turning to `CC(C)Oc1ccccc1N1CCN(CCCCCCCn2ncc(Cl)c(N3CCN(C(=O)c4ccco4)CC3)c2=O)CC1`, the values for the inhibition constant (Ki) in assay [1], in assay [5] and in assay [6] were 1.16 nM, 0.08 nM and 0.66 nM, respectively.

For the compound `CCOc1ccccc1N1CCN(CCCCCCCn2ncc(Cl)c(N3CCN(CC4COc5ccccc5O4)CC3)c2=O)CC1` (configuration not stated), the Ki in assay [1] stood at 1.02 nM; in assay [5] it was 0.43 nM; in assay [6], 2.4 nM.

For the compound `CC(C)Oc1ccccc1N1CCN(CCCCCCCn2ncc(N3CCN(C(=O)c4ccco4)CC3)c(Cl)c2=O)CC1`, the Ki in assay [1] was found to be 0.9 nM; in assay [2] it was 0.081 nM; in assay [3], 0.047 nM. Moreover, the GTP shift in assay [4] is 1.7.

For the compound `COc1ccccc1N1CCN(CCCCCCCn2ncc(Cl)c(N3CCN(C(=O)c4ccco4)CC3)c2=O)CC1`, the inhibitory constant (Ki) in assay [1] is 0.42 nM; in assay [5], 0.37 nM; in assay [6], 1.23 nM.

As for `COc1ccccc1N1CCN(CCCCCCCn2ncc(Cl)c(N3CCN(CC4COc5ccccc5O4)CC3)c2=O)CC1` (configuration not stated), the values for the inhibition constant (Ki) in assay [1], in assay [5] and in assay [6] were 0.4 nM, 0.54 nM and 1.45 nM, respectively.

One may read the Ki as a measure of affinity in units of concentration, obtained from inhibition or displacement.
